This is an account of results in ChEMBL document CHEMBL2380254, “Optimization of tocotrienols as antiproliferative and antimigratory leads” (Eur J Med Chem, 2013).

Common to all, as to assay type: functional
Experiment [1] has as its system SNB-19. The experiment in a line: Growth inhibition of human SNB19 cells assessed as cell growth at 10 uM after 48 hrs by sulforhodamine B assay. The note with it: SNB-19, 48 h, read-out: Activity. In short, it runs like this: (§1)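 Single-dose NCI-60 test at 10 µM. Cells were grown in RPMI 1640 with 5% FBS and 2 mM L-glutamine, preincubated 24 h, with T0 plates TCA-fixed. Exposure was 48 h at 37 °C, 5% CO2. Cells were fixed with cold TCA (final 10%, 4 °C, 60 min), stained with SRB and read at 515 nm. Percent growth was taken relative to T0 and untreated control; negative values denote cell kill.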

Experiment [2] has as its system UO-31. The experiment in a line: Growth inhibition of human UO31 cells assessed as cell growth at 10 uM after 48 hrs by sulforhodamine B assay. The note with it: UO-31, 48 h, read-out: Activity. The gist of the method:
as §1

In experiment [3] the test system is SF-539. The experiment in a line: Growth inhibition of human SF539 cells assessed as cell growth at 10 uM after 48 hrs by sulforhodamine B assay. The note with it: SF-539, 48 h, read-out: Activity. The gist of the method:
(§2)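 Single-dose NCI-60 screen: adherent cells in RPMI 1640 with 5% FBS were exposed to 10 µM for 48 h at 37 °C after a 24 h preincubation. They were fixed in situ with cold TCA (10% final), stained with 0.4% SRB in 1% acetic acid, solubilized in 10 mM Tris base, and read at 515 nm. Percent growth was taken relative to time-zero and control plates.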
Background: Sulforhodamine B stains cellular protein and so reports cell mass.

The subject of experiment [4] is MDA-MB-435. The experiment in a line: Growth inhibition of human MDA-MB-435 cells assessed as cell growth at 10 uM after 48 hrs by sulforhodamine B assay. The settings on record: MDA-MB-435, 48 h, read-out: Activity. In short, it runs like this: as §2
Experiment [5] deals with SR. The experiment in a line: Growth inhibition of human SR cells assessed as cell growth at 10 uM after 48 hrs by sulforhodamine B assay. The settings on record: read-out: Activity. In short, it runs like this:
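Suspension line in RPMI 1640 with 5% FBS, single 10 µM dose for 48 h. Settled cells were fixed with TCA (final 16%), then SRB-stained and read at 515 nm. Percent growth was taken versus T0 and control; negative values denote cytotoxicity.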

The test system of experiment [6] is HCT-116. The experiment in a line: Growth inhibition of human HCT116 cells assessed as cell growth at 10 uM after 48 hrs by sulforhodamine B assay. The settings on record: HCT-116, 48 h, read-out: Activity. The gist of the method:
(§3)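 NCI-60 single-dose screen at 10 µM: cells in RPMI 1640 with 5% FBS, preincubated 24 h, then exposed 48 h at 37 °C. TCA fixation (16% final for suspension cells), SRB staining, absorbance 515 nm. Percent growth relative to time-zero and untreated control plates; negative values indicate cell kill.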

Experiment [7] deals with COLO 205. The experiment in a line: Growth inhibition of human COLO205 cells assessed as cell growth at 10 uM after 48 hrs by sulforhodamine B assay. The note with it: COLO 205, 48 h, read-out: Activity. In short, it runs like this: as §3
Experiment [8] deals with ACHN. The experiment in a line: Growth inhibition of human ACHN cells assessed as cell growth at 10 uM after 48 hrs by sulforhodamine B assay. The settings on record: read-out: Activity. The gist of the method: as §3
Experiment [9] concerns 786-0. The experiment in a line: Growth inhibition of human 786-0 cells assessed as cell growth at 10 uM after 48 hrs by sulforhodamine B assay. The settings on record: 786-0, 48 h, read-out: Activity. The gist of the method:
as §3

For experiment [10], the system named is SK-OV-3. The experiment in a line: Growth inhibition of human SKOV3 cells assessed as cell growth at 10 uM after 48 hrs by sulforhodamine B assay. The note with it: SK-OV-3, 48 h, read-out: Activity. In short, it runs like this:
as §1

Experiment [11] relates to A549. The experiment in a line: Growth inhibition of human A549/ATCC cells assessed as cell growth at 10 uM after 48 hrs by sulforhodamine B assay. The note with it: A549, 48 h, read-out: Activity. The gist of the method: as §3
Experiment [12] has as its system OVCAR-3. The experiment in a line: Growth inhibition of human OVCAR3 cells assessed as cell growth at 10 uM after 48 hrs by sulforhodamine B assay. The settings on record: OVCAR-3, 48 h, read-out: Activity. The gist of the method: as §2
Experiment [13] has as its system NCI-H460. The experiment in a line: Growth inhibition of human NCI-H460 cells assessed as cell growth at 10 uM after 48 hrs by sulforhodamine B assay. The settings on record: NCI-H460, 48 h, read-out: Activity. In short, it runs like this:
as §2

Molecules are shown by their SMILES.

As for `COc1ccc(CCN2COc3c(C)c(C)c4c(c3C2)CC[C@@](C)(CC/C=C(\C)CC/C=C(\C)CCC=C(C)C)O4)cc1OC`, the growth at 10 µM in [1] worked out at 104%; in experiment [2] it was 76.2%; in experiment [3] it was 103%; in experiment [4] it was 90.7%; in experiment [5], 54.6%; in [6], 91.9%. Besides, the growth at 10 µM in experiment [7] turned out to be 86.7%; in experiment [8], 95.8%; in [9] it was 94.9%; in experiment [10], 95.3%; in [11], 98.9%; in experiment [12], 105%. Moreover, the growth at 10 µM in experiment [13] amounted to 103%.

For the compound `CC(C)=CCC/C(C)=C/CC/C(C)=C/CC[C@]1(C)CCc2c3c(c(C)c(C)c2O1)OCN(CCCCCCCCCCO)C3`, the growth at 10 µM in experiment [1] turned out to be 95.7%; in experiment [2], 71.7%; in experiment [3], 97.6%; in [4], 98.3%; in experiment [5], 51.9%; in experiment [6], 78.4%. The growth at 10 µM in [7] was found to be 100%; in [8] it was 92.6%; in [9], 99.2%; in [11], 74.9%; in experiment [12], 94.8%; in experiment [13], 75.5%.

Regarding `CC(C)=CCC/C(C)=C/CC/C(C)=C/CC[C@]1(C)CCc2c3c(c(C)c(C)c2O1)OCN(CCc1ccc(O)cc1)C3`, the growth at 10 µM in [1] came to 94.1%; in experiment [2], 71.9%; in experiment [3] it was 104%; in experiment [4] it was 54.5%; in experiment [5], 16.3%; in experiment [6], 37.7%. The growth at 10 µM in [7] was 52.1%; in [8], 99.8%; in experiment [9] it was 77.3%; in experiment [10] it was 105%; in experiment [11], 92.8%; in experiment [12], 98.2%. The growth at 10 µM in [13] amounted to 62.4%.

For the compound `CC(C)=CCC/C(C)=C/CC/C(C)=C/CC[C@]1(C)CCc2cc(O)c(C)c(C)c2O1` [GAMMA-TOCOTRIENOL], the growth at 10 µM in experiment [1] is 114%; in experiment [2] it was 64.1%; in experiment [3], 101%; in experiment [4] it was 102%; in experiment [5] it was 85.5%; in experiment [6], 109%. Further, the growth at 10 µM in [7] was 94.4%; in experiment [8] it was 100%; in experiment [9], 114%; in [11], 105%; in [12], 110%; in experiment [13] it was 105%.

With `CC(C)=CCC/C(C)=C/CC/C(C)=C/CC[C@]1(C)CCc2c3c(cc(C)c2O1)OCN(CCCCCCCCCCCCO)C3`, the growth at 10 µM is 92.7% in [1]; 51.7% in [2]; 102% in [3]; 71.5% in [4]; -19.6% in experiment [5]; 51.6% in experiment [6]. Also, the growth at 10 µM in experiment [7] was 71.2%; in experiment [8] it was 91.3%; in experiment [9], 97%; in experiment [11] it was 47.6%; in experiment [12], 89.5%; in experiment [13], 48.2%.

`COc1ccc(CCNCc2c(O)c(C)c(C)c3c2CC[C@@](C)(CC/C=C(\C)CC/C=C(\C)CCC=C(C)C)O3)cc1OC`: the growth at 10 µM came to 89.6% in [1]; 69.5% in experiment [2]; 97% in experiment [3]; 57.5% in [4]; 7.87% in [5]; 47.1% in experiment [6]. The growth at 10 µM in [7] was determined as 5.95%; in [8], 97.5%; in [9], 78.1%; in [10], 105%; in [11], 91.8%; in experiment [12], 101%. Moreover, the growth at 10 µM in experiment [13] was 73.4%.

Take `CC(C)=CCC/C(C)=C/CC/C(C)=C/CC[C@]1(C)CCc2c3c(cc(C)c2O1)OCN(CCCCCCCCCCO)C3`: the growth at 10 µM was 98.9% in [1]; 61.9% in [2]; 98.3% in [3]; 101% in experiment [4]; 3.3% in experiment [5]; 65.6% in experiment [6]. Besides, the growth at 10 µM amounted to 79.3% in experiment [7]; 99.1% in experiment [8]; 85.3% in [9]; 59.9% in experiment [11]; 94.3% in [12]; 91.6% in experiment [13].

For the compound `CC(C)=CCC/C(C)=C/CC/C(C)=C/CC[C@]1(C)CCc2c3c(c(C)c(C)c2O1)OCN(CCCCCCCCCCCCO)C3`, the growth at 10 µM in experiment [1] came out at 104%; in experiment [2] it was 77.7%; in experiment [3], 111%; in experiment [4] it was 100%; in [5], 67.2%; in [6], 102%. Besides, the growth at 10 µM in experiment [7] was determined as 97.5%; in [8], 105%; in experiment [9] it was 110%; in experiment [11], 86.5%; in experiment [12], 109%; in experiment [13] it was 103%.

On to `CC(C)=CCC/C(C)=C/CC/C(C)=C/CC[C@]1(C)CCc2c(CNCCc3ccc(O)cc3)c(O)c(C)c(C)c2O1`, for which the growth at 10 µM amounted to 99.8% in experiment [1]; 70.8% in experiment [2]; 113% in experiment [3]; 81.3% in experiment [4]; 18.5% in experiment [5]; 61.4% in experiment [6]. Further, the growth at 10 µM is 106% in experiment [7]; 98.7% in [8]; 78.2% in [9]; 102% in experiment [10]; 94.2% in experiment [11]; 97.1% in experiment [12]. In addition, the growth at 10 µM in experiment [13] was 92.3%.
